Assay outcomes (PubChem BioAssay)
bIAP inh = intestinal alkaline phosphatase (bovine) inhibition. AID 1019. purified bovine IAP, CDP-star luminescence, 30 min. inhibition, % at 20 µM. 190,000 tested, under 10 active;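 active means over 50% inhibition of intestinal alkaline phosphatase at 20 µM in the single-dose screen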
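System: purified bovine intestinal alkaline phosphatase (IAP) enzyme; Input: IAP diluted 1/65,000,000 in the well; Measured by: CDP-star luminescence signal; Compound dosing: 20 µM single dose; Incubation: 30 min reaction at room temperature.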
mIAP inh = blocks mouse intestinal alkaline phosphatase | 330,000 tested, 0.2% active | purified mouse IAP, CDP-Star luminescence, 30 min | inhibition, % at 10 µM;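 active means inhibition of at least 40% at 10 µM in the primary screen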;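 further: plate controls were DMSO with enzyme for no effect and no enzyme wells for full effect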
hIAP activ = human IAP activation; activation factor at 10 µM; purified human IAP, CDP-Star luminescence, 30 min; stronger effect = higher value; 1 = vehicle-only enzyme, 0 = enzyme-free background; AID 2524; 330,000 tested, 0.16% active;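 active means activation factor of the enzyme at least 2-fold when tested at 20 µM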
Target sequence (P09923 whole entry, looked up): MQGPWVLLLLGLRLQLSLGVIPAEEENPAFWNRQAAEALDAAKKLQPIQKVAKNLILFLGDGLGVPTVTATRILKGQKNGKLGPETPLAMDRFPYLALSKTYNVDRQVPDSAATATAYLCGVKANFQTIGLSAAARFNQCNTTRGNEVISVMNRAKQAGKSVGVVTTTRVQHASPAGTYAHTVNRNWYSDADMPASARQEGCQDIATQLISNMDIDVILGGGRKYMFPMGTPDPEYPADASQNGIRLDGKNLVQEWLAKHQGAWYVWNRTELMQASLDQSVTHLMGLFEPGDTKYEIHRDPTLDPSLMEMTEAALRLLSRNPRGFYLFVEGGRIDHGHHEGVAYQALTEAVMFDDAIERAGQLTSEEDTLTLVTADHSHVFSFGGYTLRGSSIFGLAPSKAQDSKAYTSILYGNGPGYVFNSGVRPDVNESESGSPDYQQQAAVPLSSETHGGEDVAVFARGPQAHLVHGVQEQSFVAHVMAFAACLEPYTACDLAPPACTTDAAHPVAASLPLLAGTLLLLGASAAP
bIAP act = intestinal alkaline phosphatase (bovine) activation; AID 1016; purified bovine IAP, CDP-star luminescence, 30 min; stronger effect = higher value; fold of DMSO-control signal, blank-subtracted; 200,000 tested, 0.17% active; activation factor at 20 µM;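 active means activation factor of 2 or more at 20 µM, a signal rise over negative controls twice the positive control's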
hIAP block = human IAP inhibition | P09923 | purified IAP, CDP-Star luminescence, 30 min | inhibition, % at 10 µM | 330,000 tested, 0.12% active | AID 2544;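 active means inhibition reaching a set limit with compound at 10 µM in the primary screen, cut at about 35% in these data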;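 further: plate controls were DMSO wells with enzyme for no effect and no-enzyme buffer wells for full effect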
mIAP activ = increases mouse intestinal alkaline phosphatase activity | muIAP, CDP-Star luminescence, 30 min; stronger effect = higher value; 1 = vehicle-only enzyme signal, 0 = enzyme-free wells | activation factor at 10 µM | 330,000 tested, 0.24% active;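 active means activation factor of at least 2 at 20 µM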
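also added = chemiluminescent substrate CDP-Star | test system = mouse IAP enzyme | signal = chemiluminescence readout | compound = DMSO-dissolved test compounds | incubation = 30 min at room temperature | benchmarks = DMSO wells, no-enzyme wells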
* = called active by the depositor; i = inactive; nt = not tested or not shown. Hits are enriched below; roughly 0.79% of the tested compounds scored in any of these assays.

SMILES | bIAP inh | mIAP inh | hIAP activ | bIAP act | hIAP block | mIAP activ
N#Cc1ccc(OCC(=O)Nc2ccc(S(=O)(=O)N3CCOCC3)cc2)cc1 | nt | 4 | 0.9 | nt | 10 | 0.96
CCCCc1ccc(NC(=S)NCc2cccc(OC)c2)cc1 | 11 | -146 | 0.89 | 0.9 | 11 | 2.5*
O=C(NCCC1CCCCN1S(=O)(=O)c1ccc(F)cc1)C(=O)NCc1ccccn1 (configuration not stated) | nt | -1 | 0.99 | nt | 0 | 1
CC1=C(C)C(=O)C(N2CCOCC2)=CC1=O | 14 | nt | nt | 0.9 | nt | nt
N#C/C(=C/c1ccc(-c2ccc(S(N)(=O)=O)cc2)o1)c1nc2ccccc2s1 | -4 | 57* | 0.91 | 1 | 9 | 0.43
COc1cccc(NC(=O)NC2CCN(Cc3nnnn3Cc3ccc4c(c3)OCO4)CC2)c1 | nt | -150 | 1.5 | nt | -48 | 2.5*
CC(Cc1cccs1)NC(=O)Nc1ccc(Cl)c(Cl)c1 (configuration not stated) | nt | -301 | 1 | 0.5 | 0 | 4*
Cn1c(=O)[nH]c(=O)c2c1nc(NCCCn1ccnc1)n2Cc1ccccc1 | -148 | -11 | 1.2 | 2.5* | -23 | 1.1
Cn1c(CCN2CCCCC2)nc2cc(NC(=O)NC3CCCCC3)ccc21 | -77 | -12 | 1.1 | 1.8 | -10 | 1.1
O=C(Nc1nc(-c2ccc(Cl)cc2)cs1)NC1CCCCC1 | 4 | -269 | 0.93 | 1 | 7 | 3.7*
CCCCNC(=S)Nc1ccc(Oc2ccccc2)cc1 | 23 | -135 | 1.1 | 0.8 | -10 | 2.3*
Cc1ccc(NC(=O)NCCSc2ccc(C)cc2)cc1 | -5 | -154 | 1.2 | 1 | -19 | 2.5*
Cn1c(=O)[nH]c(=O)c2c1nc(N1CCCCCC1)n2CCSc1nc2ccccc2o1 | 5 | -11 | 1 | 0.9 | 0 | 1.1
Cc1ccc(C)c(NC(=O)c2cc(-c3cc(C)c(C)cc3O)n[nH]2)c1 | nt | -30 | 1.9 | nt | -92 | 1.3
CCOC(=O)Cc1nc2nc(C)cc(C)n2n1 | -8 | 6 | 1 | 1.1 | -4 | 0.94
Cc1ccc(NC(=S)NCc2ccc3[nH]c4c(c3c2)CCCC4)cc1 | 6 | -141 | 0.89 | 0.9 | 11 | 2.4*
COc1cccc(-c2nc(CS(=O)(=O)CC(=O)Nc3ccccc3C)c(C)o2)c1 | nt | -3 | 1.3 | nt | -32 | 1
CCOc1ccc(NC(=O)CN(C)C(=O)c2cc(C3CC3)nn2-c2ccccc2)cc1OCC | nt | -6 | 0.91 | nt | 9 | 1.1
COc1cccc(NC(=S)NC2CC3CCCC(C2)N3CC(C)C)c1 (configuration not stated) | -6 | -179 | 1.1 | 1.1 | -11 | 2.8*
S=C(NCc1cccc(Cl)c1)NC1CCCCC1 | 5 | -147 | 1.3 | 1 | -29 | 2.5*
O=C(NCCCN1CCOCC1)C(=O)N/N=C/c1ccccc1Cl | nt | 5 | 0.86 | nt | 14 | 0.95
Cc1ccc(C2(C)NC(=O)N(CC(=O)c3ccc(Cl)s3)C2=O)cc1 (configuration not stated) | -97 | 15 | 1.1 | 2* | -6 | 0.85
Cc1csc2c(N3CCN(C(=O)Nc4ccc(Cl)c(Cl)c4)CC3)ncnc12 | nt | -139 | 1.4 | nt | -43 | 2.4*
CCCN1C=CC(=C/C=C(\C#N)C(=O)OCC)C=C1 | 49 | 26 | 0.63 | 0.5 | 37* | 0.74
CCc1ccc(NC(=S)NC2CC3CCCC(C2)N3Cc2cccs2)cc1 (configuration not stated) | -56 | -470 | 1.5 | 1.6 | -50 | 5.7*
SMILES | bIAP inh | mIAP inh | hIAP activ | bIAP act | hIAP block | mIAP activ
CCCn1c(SCCc2ccccc2)nc2c1c(=O)[nH]c(=O)n2C | 8 | 2 | 0.83 | 0.9 | 17 | 0.98
C/C(=N\Nc1cccc2cccnc12)c1ccccn1 | -17 | 10 | 2.1* | 1.2 | -106 | 0.9
CC(C)(C)c1ccc(OCCNC(=S)Nc2ccccc2)cc1 | 8 | -136 | 0.98 | 0.9 | 2 | 2.4*
COCC(C)NS(=O)(=O)c1ccc(C(=O)NC(Cc2ccccc2)c2ccccc2)cc1 (configuration not stated) | nt | -106 | 1 | nt | 0 | 2.1*
CC(C)(C)c1ccc(OCC(=O)Nc2ccc(-c3nc4cccnc4o3)cc2)cc1 | -95 | 11 | 0.87 | 2* | 13 | 0.89
Cc1ccc(-n2c(SCC(N)=O)nnc2-c2cccnc2)c(C)c1 | 3 | -103 | 0.99 | 1 | 1 | 2*
CN(C)C(=O)c1cc(C(=O)c2ccccc2Cl)c[nH]1 | -9 | -6 | 0.95 | 1.1 | 5 | 1.1
Fc1ccc(C2CC(c3cccs3)=NN2c2ccccc2)cc1 (configuration not stated) | -70 | -130 | 1.4 | 1.7 | -44 | 2.3*
CCOP(=O)(OCC)C(NC(=O)Nc1ccc(Cl)cc1)c1ccccc1 (configuration not stated) | 2 | -103 | 1.3 | 1 | -33 | 2*
CCOc1ccc(N(CC(=O)Nc2ccc(C)c(C)c2)S(=O)(=O)c2c(C)noc2C)cc1 | 8 | -108 | 1 | 0.9 | -4 | 2.1*
O=C(/C=C/c1ccco1)N(c1ccccn1)c1ccccn1 | -1 | 45* | 1.1 | 1 | -5 | 0.55
COc1cccc(C(=O)NCC2(c3ccccc3)CCCC2)c1OC | nt | 8 | 1.3 | nt | -27 | 0.92
O=C(c1ccc2c(c1)OCO2)[C@@H]1[C@@H]2C(=O)N(C3CCCCC3)C(=O)[C@@H]2C2c3ccccc3C=CN21 (some centres not stated) | 2 | nt | nt | 1 | nt | nt
COc1ccc(S(=O)(=O)N(C)C[C@H]2Oc3ccc(NC(=O)C4CCCCC4)cc3C(=O)N([C@H](C)CO)C[C@@H]2C)cc1 | nt | -37 | 1 | nt | 0 | 1.4
CC(=O)c1ccc(N(CC(=O)NC2CCCC2)C(=O)CCC(=O)Nc2cc(C)on2)cc1 | nt | 4 | 1 | nt | -2 | 0.96
Cc1c(Cl)cccc1NC(=O)CCC(=O)N/N=C/c1ccc[nH]1 | 5 | 51* | 0.99 | 0.9 | 1 | 0.49
CC1CC(C)CN(S(=O)(=O)c2ccc3c(c2)CC(=O)N3)C1 (configuration not stated) | nt | 7 | 1.1 | nt | -7 | 0.93
C=CCN1C2CCCC1CC(NC(=O)Nc1cc(C)cc(C)c1)C2 (configuration not stated) | -96 | -69 | 1.4 | 2* | -38 | 1.7
CC(=O)Nc1ccc(C=NNc2ccc([N+](=O)[O-])cc2S(=O)(=O)Nc2ccccc2C(=O)O)cc1 | nt | 32 | 0.89 | nt | 11 | 0.68
COc1ccc(CNC(=O)NCc2ccc(OC)c(OC)c2)cc1OC | -2 | 5 | 1 | 1 | -4 | 0.95
O=C(NCCSCc1ccco1)Nc1cc(Cl)cc(Cl)c1 | nt | -136 | 1.2 | nt | -15 | 2.4*
COC(=O)c1ccc(OC)c(CN2CCCN(Cc3cc(C)ccc3C)S2(=O)=O)c1 | nt | 8 | 0.85 | nt | 15 | 0.92
Cc1ccc(-n2nc(C)c3c2OC(N)=C(C#N)C3c2ccncc2)cc1 (configuration not stated) | 10 | 7 | 0.86 | 0.9 | 14 | 0.93
O=C(OC[C@@H]1CCCN2CCCC[C@H]12)c1cc2ccccc2oc1=O | -13 | -2 | 0.94 | 1.1 | 6 | 1
C[C@@H]1CN([C@@H](C)CO)C(=O)Cc2cc(NC(=O)Nc3cccc4ccccc34)ccc2O[C@@H]1CN(C)Cc1ccc(C(F)(F)F)cc1 | nt | -114 | 1 | nt | -1 | 2.1*
